# Assay results from ChEMBL document CHEMBL4513216, “Probing the Open Global Health Chemical Diversity Library for Multistage-Active Starting Points for Next-Generation Antimalarials” (ACS Infect Dis, 2020).
# Assay: Toxicity liver stage against HepG2, at 10uM
# Type: cell-based
# Set-up: test concentration 10 uM, cell line HepG2-A16-CD81EGFP
# Conditions: human, HepG2-A16-CD81EGFP cells; read-out: INHIBITION
# Summary of the method: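 Uninfected HepG2-A16-CD81EGFP cells, 3 × 10^3 per well, 1536-well, plated on prespotted compound at 10 μM final, parasite-free screening media added to match infected plates; puromycin 10 μM positive, DMSO 0.5% negative; run in parallel with 48 h PbLuc assay at 37 °C, 5% CO2; viability by CellTiter-Glo luminescence, normalized to controls.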
row,SMILES,cytotoxicity at 10 µM
1,COc1ccc(CCC(=O)NCCC2CCCO2)cc1Br (stereo not drawn),2.6%
2,CCNC(=O)NC[C@H]1COCc2nc3cc(OC)ccc3n21,-2.3%
3,Cc1ccn(CCC(=O)NCCc2ccco2)n1,-4.81%
4,O=C1COc2ccc(S(=O)(=O)NCCC3=CCCCC3)cc2N1,5.42%
5,Cc1cccc(NC(=O)Nc2c[nH]c(=O)[nH]c2=O)c1C,8.2%
6,Cc1ccc2c(c1)C(=O)CC1(CCN(Cc3ccccc3)CC1)O2,2.81%
7,COc1ccc2c(c1)[nH]c1c(N(C)CC3OCCO3)ncnc12,18.2%
8,COc1ccc(N2CCN(C(=O)c3cc(=O)c(OC)c[nH]3)CC2)cc1,-0.244%
9,Cc1nnsc1-c1nnc2sc(C3CCC3)nn12,-7.86%
10,O=C(Cc1cccc(F)c1)N1CCc2ncnc(N3CCCC3)c2CC1,-4.9%
11,CN1CC[C@]2(CN(C(=O)c3ccc[nH]3)C[C@H]2c2ccccc2)C1=O,11.6%
12,CN(C)c1ncnc2c1CCN(c1cccc(F)c1)CC2,18.5%
13,CCOCc1ncn2c1CN(S(=O)(=O)c1cccc(C)c1)CC2,-1.33%
14,CCc1c(C)n(C)c2nc3ccccc3n2c1=O,5.94%
15,O=C(Cn1cc(-c2ccccc2)ncc1=O)Nc1nccs1,-4.83%
16,Cc1ccc2nc(C3CCN(CCO)CC3)nn2c1,-1.23%
17,O=C(NCC1OCCc2cn(CC3CC3)nc21)c1ccsc1 (stereo not drawn),6.69%
18,CCn1ccc(-c2nnc(SCC(=O)NCC(C)C)n2CC)n1,5.44%
19,O=C(NCc1ccccc1Cl)c1[nH]nc2c1CS(=O)(=O)CC2,-0.908%
20,COc1ccc(Nc2nc3c(C)nn(C)c3c(=O)n2C)c(OC)c1,-6.89%
21,O=C(CN1CCC2(CC1)NC(=O)c1cc(Br)ccc1N2)NC1CC1,4.79%
22,CN(C)C(=O)Cn1c(C2CC2)c(CN2CCOCC2)c2cccnc21,-3.99%
23,Cc1cnc(CC2COCCN(C(=O)c3cncnc3)C2)cn1 (stereo not drawn),0.187%

row,SMILES,cytotoxicity at 10 µM
1,NC(=O)c1ccccc1Oc1cccc(C2CCCNC2)n1 (stereo not drawn),5.19%
2,CN1CC(=O)N(C2CCNC2)Cc2c(NC3CCCC3)ncnc21 (stereo not drawn),9.46%
3,Cc1ccc(C(=O)NCCS(=O)(=O)Cc2ccccc2)c(C)c1,-5.09%
4,O=C(NC1CCc2nccn2C1)c1ccc(OCC2CC2)nc1 (stereo not drawn),4.36%
5,C1CCN(CCN2CCCCC2C2OCCO2)CC1 (stereo not drawn),3.19%
6,O=C(CCOCc1ccccc1)NS(=O)(=O)N1CCOc2ccccc21,9.15%
7,O=C(C1CCCOC1)N(CC(F)F)c1cccc(Cl)c1 (stereo not drawn),8.27%
8,CC(C)CNC(=O)c1ccc(NC(=O)NC(C)c2ccccn2)cc1 (stereo not drawn),5.26%
9,CCCNC(=O)c1ccc(NC(=O)NC(C)c2ccccn2)cc1 (stereo not drawn),9.15%
10,COC(=O)C1CCCN1C(=O)c1ccc(Cl)cc1F (stereo not drawn),-7.7%
11,CCc1cccnc1NCc1cnc(N2CCOCC2)nc1,1.03%
12,NC(=O)CC1CCCN(c2cncc(SCc3ccccc3)n2)C1 (stereo not drawn),11%
13,CCOC(=O)c1ccc(CNC(=O)c2ccc(Cl)cn2)o1,6.72%
14,O=C(NCC1CC(=O)N(CCc2ccccc2)C1)c1c(F)cccc1F (stereo not drawn),9.52%
15,CCCn1cc(NC(=O)c2ccc(NC(=O)NC3CC3)cc2)ccc1=O,1.93%
16,CC(C)(O)CSCCNCc1ccc(Cl)c2cccnc12,-8.87%
17,Cc1cnn(CCNCc2ccc(S(C)(=O)=O)cc2)c1,7.55%
18,CCOCC(=O)Nc1cccc(Oc2ccccn2)c1,-2.41%
19,CS(=O)(=O)CCOCCNc1ccc(C(F)(F)F)cc1C#N,2.31%
20,COc1cc(C(C)=O)ccc1SCC(=O)Nc1cc(C)n[nH]1,9.83%
21,CC(C)OCCSCc1nnc(-c2cccc(F)c2)o1,9.45%
22,CCOC(C)c1nc(Cn2cc(-n3cccc3)cn2)cs1 (stereo not drawn),3.81%
23,Cc1ncsc1CN(C)C(=O)C(CC(C)C)N1CCCCC1=O (stereo not drawn),3.28%

row,SMILES,cytotoxicity at 10 µM
1,Cn1cnnc1-c1cncc(NCc2ccccc2Br)c1,6.53%
2,CN(C)c1ncc(CNS(=O)(=O)c2cccc3ccccc23)n1C,8.32%
3,CS(=O)(=O)NC(=O)CCc1cccc(OC2CCCC2)c1,-5.01%
4,COc1ccccc1S(=O)(=O)Nc1cnc(O)cc1C,-13.2%
5,COc1ccc(C(=O)NCCCC2(C3OCCO3)CCOCC2)cc1,3.05%
6,COc1ccccc1CNC(C)c1cnc2cc(C)nn2c1C (stereo not drawn),8.32%
7,Cc1cc(C(=O)N2CCCC2)ccc1NCCOCC(F)(F)F,0.608%
8,CN1CCN(Cc2cccc(NCc3ncc[nH]3)c2)CC1,-6.44%
9,COCc1nc2n(n1)CCCC2Nc1nc(C2CC2)ns1 (stereo not drawn),17%
10,Cc1ccc(C(O)CNC(=O)NCc2nc(C)cs2)cc1 (stereo not drawn),-13.3%
11,Cn1cc(CC2CCN(C(=O)NCCc3cccc(O)c3)C2)cn1 (stereo not drawn),1.05%
12,O=C([C@H]1CC[C@@H]2[C@@H](CCN2c2ncccn2)O1)N1CCCCO1,6.46%
13,O=C(Cc1ccc(F)cc1)N1CCn2cc(Cn3cncn3)nc2C1,-74%
14,CC(=O)NCC(=O)N1CCN(Cc2cccnc2)c2ncccc2C1,-114%
15,COc1cc2nc(NCCN3CCNC3=O)cc(C)c2cc1OC,-0.454%
16,Cc1nnc(SCCNC(=O)c2cc(S(N)(=O)=O)ccc2F)s1,-1.4%
17,CCN(Cc1ccc2cccc(O)c2n1)CC1CCCO1 (stereo not drawn),-4.02%
18,CC(C)Cc1nc(CN2CCC3(CCCO3)CCC2=O)no1 (stereo not drawn),1.95%
19,Cc1cnc(NC(=O)c2cccc(CN(C)Cc3snnc3C)c2)s1,16.3%
20,O=C(CSc1ccccc1)Nc1cnn(CC(=O)N2CCCO2)c1,-0.969%
21,Cc1cccc(-c2cc(-c3c(C)nn(CCO)c3C)c(C#N)c(N)n2)c1,20.2%
22,COCC(=O)N1CCN(S(=O)(=O)c2cccs2)[C@H]2CS(=O)(=O)C[C@H]21,1.44%
23,CC(C)=CCN1CCNC(=O)C1CC(=O)N1CCc2sccc2C1 (stereo not drawn),0.429%

row,SMILES,cytotoxicity at 10 µM
1,CC(C)c1cc(NCC(O)c2ccccn2)n2nccc2n1 (stereo not drawn),13%
2,COCC(=O)N1CCCC(C(=O)N(C)CCn2ccnc2C)C1 (stereo not drawn),0.707%
3,CCn1cc(CN(C)C(=O)C(c2ccccc2C)N(C)C)cn1 (stereo not drawn),0.0381%
4,O=C1CCCN1CCCNCc1cc(O)c2cccc(Cl)c2n1,4.05%
5,CN(Cc1cc(C2CC2)on1)C(=O)CN1C(=O)OC(C)(C)C1=O,-127%
6,O=C(c1ccc2c(c1)CCO2)N1CCN(c2ccc(Cl)cn2)CC1,9.56%
7,CSCC[C@H](N)C(=O)N1CC(Oc2ccccc2C)C1,0.897%
8,COc1cccc(-c2cc(C(=O)NCCn3nc(C)nc3C)[nH]n2)c1,-2.77%
9,C[C@@H]1CN(CCC(=O)N(C)Cc2ccccc2)CC[C@@]1(O)C1CCC1,2.89%
10,CS(=O)(=O)CCN1CCC2(CCCN(C3CCOCC3)C2=O)C1 (stereo not drawn),-5.65%
11,COc1ncc(-c2nccn2CCN(C)C)cn1,-17.4%
12,CC(=O)NC(C)CC(=O)NCc1cccnc1Oc1ccccc1C (stereo not drawn),11.4%
13,COc1cccc(N2CCN(C(=O)C(O)c3cccc(Cl)c3)CC2=O)c1 (stereo not drawn),-11.2%
14,COCCCC1CCCN(C(=O)CCc2cc(O)no2)C1 (stereo not drawn),8.41%
15,COCCN1CCC(NCc2cc(F)ccc2F)C1 (stereo not drawn),-21.9%
16,COc1ccccc1CC(=O)NS(=O)(=O)c1ccc(NC(C)=O)cc1,-2.18%
17,CCCC(=O)NC(C(=O)OC)c1cc(F)ccc1F (stereo not drawn),8.55%
18,CC(=O)N(Cc1ncc(C(C)C)o1)C1CCN(CCn2cncn2)C1 (stereo not drawn),-11.3%
19,CN1CCCN(C(=O)NCc2cc(Br)cs2)CC1,-16.7%
20,Cc1ncc(C(=O)NCCNC(=O)Cc2cccc(F)c2)s1,-4.53%
21,Cc1nc(CN2CCCC(N(C)CCOCC(F)(F)F)C2)no1 (stereo not drawn),-4.92%
22,O=C(Nc1cnn(CCN2CCOCC2)c1)c1ccccc1Cl,-5.81%
23,CC(Cn1ccnc1)NC(=O)N1CCN(Cc2ccco2)CC1 (stereo not drawn),-2.07%

row,SMILES,cytotoxicity at 10 µM
1,Cc1cc(C)n(CC2CCCN2C(=O)CCc2ccncc2)n1 (stereo not drawn),-14.4%
2,CC(C)OCCN1CCC(C(=O)c2cc(F)ccc2F)CC1,-8.63%
3,CCc1nc2n(n1)CC(NCC(=O)Nc1oc(C)c(C)c1C#N)CC2 (stereo not drawn),-8.84%
4,CCOc1ccnc(N2CCN(C(=O)c3ccoc3C)CC2)n1,-0.463%
5,Cc1ccc(-c2nc(CN3CCOC(Cn4cccn4)C3)no2)cc1 (stereo not drawn),-8.93%
6,CCc1nc(CN(C(C)=O)C2CCN(Cc3csc(C)n3)C2)no1 (stereo not drawn),-12.8%
7,COc1ncccc1CNC(=O)NCc1ccco1,-12.8%
8,CC(C)C(=O)NC1CCCN(C(=O)c2cc3ccccc3cc2O)C1 (stereo not drawn),-4.14%
9,CC(O)(CN1CCN(CCO)CC1)c1cccc(C(F)(F)F)c1 (stereo not drawn),-17.5%
10,Cn1ccnc1CN1CCCC1Cn1cccn1 (stereo not drawn),-13.8%
11,CNc1cc2c(nn1)CCN(C(=O)c1cccc3c1OCO3)C2,-10.6%
12,CC(C)c1ncc2c(n1)CN(Cc1cccc(OCC(N)=O)c1)CC2,-7.44%
13,COc1ccc(C(=O)N2CCC(Nc3cccnn3)CC2)c(OC)c1,4.67%
14,CCNC(c1ccc(OC)cc1)c1cccnc1 (stereo not drawn),-3.54%
15,COc1ccc(CNCc2c(C)nn(C)c2N2CCOCC2)cc1,-1.32%
16,CN(C)C(=O)N1CCC2(CC1)NC(=O)c1ccccc12,-10.1%
17,Cc1nc(COC[C@]23COC[C@H]2CN(Cc2ccoc2)C3)cs1,-19.2%
18,N#Cc1ccc(C(=O)N2CC[C@H]3[C@H]2CCN3CC2CCOCC2)cc1,-5.19%
19,c1ccn(Cc2nnc3n2CCCN(Cc2ccoc2)C3)c1,0.993%
20,Fc1cnc(N2CCO[C@H]3CN(CC4CCCC4)C[C@H]32)nc1,-9.39%
21,Cc1cc(N2CCN(C(=O)[C@@H]3C[C@H]4C=C[C@@H]3C4)CC2)nc2ccccc12,-5.71%
